Bioassay records as filed in PubChem.
CR mimetic SO: yeast age-related superoxide inhibition as caloric restriction mimetic; S. cerevisiae aged cells, superoxide DHE fluorescence; stronger effect = lower value; superoxide response (% of plate mean), % at 10 µM; actives 0.18% (n = 330,000); AID 2690;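 active = superoxide response under a set limit, about three screen SD below normal, cut at about 65% in these data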;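 also: yeast aged for seven days with compound at 30 °C before DHE staining; 100% = average MFI of all compound-treated wells on the plate with controls excluded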
Mot1-301 SUMO: SUMOylation pathway inhibition by Mot1-301 growth rescue. S. cerevisiae Mot1-301 growth rescue, ATP luminescence, 38.5C; percent above DMSO median, 100 means doubled. growth rescue, % at 18.8 µM. actives 1% (n = 320,000);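 active = every valid replicate shows activation above 250% relative to neutral control wells; inactive = the rest, any valid replicate at or below 250%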;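 also: OY570 slx delta 5 strain wells were the positive control but not used for scaling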
PglD inh: PglD (C. jejuni) enzyme inhibition | purified PglD enzyme, DTNB colorimetric CoA detection | inhibition, % at 12.5 µM | actives 0.098% (n = 360,000) | AID 602405; in the data active = inhibition above about 16%, passing the limit was not always enough
Cneo AK release: Cryptococcus neoformans lysis via adenylate kinase release; AID 651654; lysis activity, % at 15 µM; C. neoformans lysis, adenylate kinase release luminescence, 4 h; normalised: neutral wells 0, clomiphene wells 100; actives 0.2% (n = 360,000);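 active = mean lysis activity across replicates of at least 80%, whatever share of replicates individually reach that level; inactive = mean lysis activity below 80%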
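Material: C. neoformans cells; Schedule: 4 h static compound exposure, 37 °C, read 1 h post-reagent; Measured by: adenylate kinase release luminescence; Read-out: signal increase indicating cell lysis; Controls: Clomiphene as positive lysis control.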
Ecoli rRNA inh: inhibitors of bacterial rRNA selective over humanized ribosomes; actives 1.6% (n = 350,000); GFP signal change (wild-type ribosome), % (test concentration not listed); E. coli WT GFP vs humanized-ribosome RFP mutants, fluorescence, 24 h; stronger effect = lower value; DMSO median 0, no signal -100; AID 720706;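 active = significant combined selectivity score with lowered wild-type GFP, culture density cut under 30%, mutant RFP and density less affected; inactive = any of these conditions unmet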
Yeast Mot1 SUMO: SUMO pathway inhibitors in yeast Mot1-301 growth | shares compounds with Mot1-301 SUMO | S. cerevisiae Mot1-301 galactose growth, ATP luminescence, 24 h; -100 = growth of slx-deleted rescue strain | growth activity, percent, % at 42 µM | 2,300 tested, under 10 active;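 active = Signal drops as the depositor expects, and the fitted half-maximal dose is no more than ten times the top valid tested dose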;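 also: more negative values mean stronger growth rescue toward the control strain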
Starred values were filed as active, the others as inactive; nt = no result shown; + = active, no number. A selection: hits, their analogues and other compounds. The true share with any hit is near 2.2%.

SMILES	CR mimetic SO	Mot1-301 SUMO	PglD inh	Cneo AK release	Ecoli rRNA inh	Yeast Mot1 SUMO
C=CCn1cc(C(C)=O)c(=O)[nH]c1=O	92.4	609.6*	nt	nt	11.2	0.6
CC(C)C(=O)Nc1ccc2c(c1)C(=O)N(C)[C@@H]1CC[C@H](CC(=O)NC3CCCC3)O[C@@H]1CO2	nt	nt	nt	nt	-1.9	nt
COc1ccc(C(=O)N2CCN(c3ccc(C)c(C)c3)CC2)cc1OC	100.6	-9.7	-3.6	3.2	2.5	nt
CC(=O)Nc1sc2c(c1C(c1ccc(F)cc1)N1CCOCC1)CCCC2 (stereo not given)	91.5	385.2*	-6.1	-1.3	nt	-0.3
Cc1ccc(NC(=O)c2nc[nH]c2C(=O)N2CCc3ccccc3C2)cc1	91.8	-10.5	-5.1	3.7	15.5	nt
C/C(CC(=O)NC1CCCCC1)=N\NC(=O)Cc1ccc(-c2ccccc2)cc1	83.8	437.0*	nt	nt	12.3	-0.1
CC1(C)CC(O)CC(C)(C)N1CC(O)COCc1ccccc1 (stereo not given)	75.2	287.3	0.1	0.4	16.1	nt
O=C1C2CC=C(Cl)CC2C(=O)N1c1ncn[nH]1 (stereo not given)	102.5	570.4*	11.4	-0.7	nt	-0.1
CS(=O)(=O)N(CC(=O)N1CCN(c2ccccc2F)CC1)C1CCCCC1	106.4	680.2*	1.8	-2.1	1.5	-0.1
CC(=O)Nc1ccccc1C(=O)C(=O)Nc1ccc(C(=O)NCC2CCCO2)cc1 (stereo not given)	88.2	916.8*	5.4	1.9	0.7	-0.3
N#Cc1cccc(NC(=O)CSc2n[nH]c(=O)[nH]c2=O)c1	84.7	651.6*	-0.1	-1.8	10.8	0.7
O=c1[nH]c(=O)n(C2CCCO2)cc1Br (stereo not given)	97.2	678.4*	-7.5	4.0	nt	0.5
CC1(C)CC(=O)C(C(=O)c2ccccc2)C(=O)C1Cl (stereo not given)	99.5	536.1*	-1.2	9.2	11.4	-0.5
CCC(C)[C@H](NC(=O)OC(C)(C)C)C(=O)NCC1CCC(C(=O)N[C@@H](Cc2ccccc2)C(=O)O)CC1 (stereo not given in full)	112.1	628.5*	4.8	-0.1	1.1	-0.7
C[C@H]1CN([C@@H](C)CO)C(=O)c2cccc(NS(=O)(=O)c3ccc(Cl)cc3)c2O[C@@H]1CN(C)Cc1ccc(C(F)(F)F)cc1	nt	nt	-3.0	2.5	-0.8	nt
COC(=O)C1=C(C)N(Cc2ccccc2C(F)(F)F)C(=NCc2ccc(C(F)(F)F)cc2)NC1c1ccc(Cl)cc1 (stereo not given)	nt	nt	nt	nt	-0.3	nt
Cc1noc(C)c1NC(=O)N(C)C[C@H]1Oc2ccc(NC(=O)Nc3ccc(F)cc3)cc2CC(=O)N([C@H](C)CO)C[C@H]1C	nt	nt	0.6	-0.3	-0.3	nt
C[C@H]1CN([C@@H](C)CO)C(=O)c2cccc(NC(=O)Nc3ccc(C(F)(F)F)cc3)c2O[C@H]1CN(C)S(=O)(=O)c1ccc(Cl)cc1	nt	nt	1.8	0.3	2.9	nt
C[C@@H]1CCCCO[C@H](CN(C)S(=O)(=O)c2cn(C)cn2)[C@H](C)CN([C@H](C)CO)C(=O)c2cc(NC(=O)CCCN(C)C)ccc2O1	nt	nt	-5.2	-5.0	-0.8	nt
Cc1cccn2c(=O)c3cc(C(=O)NCCc4ccccc4)sc3nc12	121.5	797.9*	-5.7	1.1	0.8	0.4
CCOC(=O)c1nc(Nc2ccccc2CC)c2ccccc2n1	109.6	996.1*	-3.9	0.4	-0.5	0.4
N=c1sccn1CC(=O)Nc1cccc(S(N)(=O)=O)c1	80.7	488.9*	-3.5	-5.2	8.6	0.5
Cc1c(Cl)cccc1NC(=O)Cn1c(CCC(=O)O)ccc1-c1ccccc1	109.3	429.3*	-1.9	-0.8	1.1	-0.6
C[C@H]1CN([C@@H](C)CO)C(=O)c2cc(NC(=O)Cn3cnnn3)ccc2O[C@@H]1CN(C)S(=O)(=O)c1cn(C)cn1	nt	nt	3.1	9.4	-0.5	nt
Oc1ccc(-c2csc(Nc3ncccn3)n2)c(O)c1	89.2	104.9	nt	nt	-10.4	nt
SMILES	CR mimetic SO	Mot1-301 SUMO	PglD inh	Cneo AK release	Ecoli rRNA inh	Yeast Mot1 SUMO
COc1ccc2oc(=O)c(C(=O)NCc3ccco3)cc2c1	97.0	653.8*	10.1	-0.3	-2.7	0.0
C[C@H](O)C#Cc1ccc([C@@H]2[C@H]3CN(CC4CCOCC4)CCCCN3[C@H]2CO)cc1	nt	nt	-0.2	-0.2	8.1	nt
O=C(C[C@@H]1C=C[C@H](NC(=O)c2ccccn2)[C@H](CO)O1)NCc1cc(F)cc(F)c1	nt	nt	3.3	0.8	0.2	nt
CN(C)C(CNC(=O)CNC(=O)c1ccc(Br)cc1)c1ccccc1 (stereo not given)	85.7	598.6*	-6.1	0.9	0.9	0.3
Cc1ccc(NS(=O)(=O)c2cc(C(=O)Nc3cccc([N+](=O)[O-])c3)ccc2C)cc1	97.0	476.0*	6.6	2.0	-1.1	0.7
CCOC(=O)c1oc2ccccc2c1COC(=O)CNC(=O)c1cccc(C)c1	110.9	984.1*	-20.9	-1.4	-5.2	0.1
O=C1CCCC(O)=C1N=Nc1c(Cl)cc(Cl)cc1Cl	99.8	-2.2	nt	nt	nt	nt
CO[C@@H]1CC[C@H]2CCN(C)C(=O)[C@H](C)[C@H](OC)CN(C)C(=O)c3cc(C#N)ccc3OC[C@H]1O2	nt	nt	1.6	-5.0	3.8	nt
COc1cc(/C(C)=N/Nc2ccc(C(=O)O)cc2)cc(OC)c1OC	96.1	-15.4	-0.9	1.4	nt	nt
COc1ccc2c3c(n(C)c2c1)[C@H](CO)N(S(C)(=O)=O)CC31CCN(C(=O)C2CC2)CC1	nt	nt	nt	nt	-1.8	nt
CCCC#Cc1cnc2c(c1)C(=O)N([C@@H](C)CO)C[C@H](C)[C@H](CN(C)Cc1ccc3c(c1)OCO3)O2	nt	nt	-0.9	1.8	2.5	nt
C/C=C/c1cnc2c(c1)C(=O)N([C@H](C)CO)C[C@@H](C)[C@H](CN(C)C(=O)C1CC1)O2	nt	nt	nt	nt	0.1	nt
Cc1ccccc1C(=O)Nc1cccc(-c2cn3ccccc3n2)c1	93.4	-1.7	nt	nt	-40.8	nt
CCC(=O)N1[C@@H](CO)[C@@H]2c3ccccc3N(C(=O)c3ccc4c(c3)OCO4)C[C@@H]21	nt	nt	3.5	0.3	6.4	nt
O=C(O)C1C2CCCCC2=C2CCCCC2C1C(=O)c1ccccc1 (stereo not given)	68.1	394.1*	-2.9	-0.6	-3.1	-0.3
COc1cccc(C(=O)Nc2ccc3c(c2)C(=O)N(C)[C@@H]2CC[C@H](CC(=O)NCc4ccccc4F)O[C@@H]2CO3)c1	nt	nt	2.1	-0.8	-7.5	nt
O=C(O)c1cccc(NC(=O)c2cccc(S(=O)(=O)Nc3cccc([N+](=O)[O-])c3)c2)c1	102.6	418.8*	-5.0	3.8	3.2	1.5
OCc1ccccc1-c1ccc2nncn2c1	nt	nt	7.8	2.4	8.2	nt
CCOc1ccc(CCNC(=O)COC(=O)c2cccc(OC)c2O)cc1OCC	88.8	540.6*	nt	nt	11.9	0.1
COc1ccc2c3c(n(C)c2c1)[C@H](CO)N(C(=O)C1CCCCC1)CC31CN(C(=O)Nc2cccc(F)c2)C1	nt	nt	nt	nt	-3.7	nt
CC1(OC(=O)CCc2ccccc2)C(=O)C=C2C=C(c3ccc(C#N)cc3)N(C3CCCC3)C=C2C1=O (stereo not given)	107.6	645.4*	-5.8	-0.2	11.9	0.2
Cc1ccc(C(c2c(C)nn(-c3ccccc3)c2N)c2c(C)nn(-c3ccccc3)c2N)cc1	106.7	-4.7	-8.0	-2.1	-8.4	nt
CCOC(=O)c1c(NC(=O)CN2CCN(C(=O)C3CCCO3)CC2)sc(C)c1C (stereo not given)	112.2	0.9	2.4	0.9	0.6	nt
